# Experimental data from ChEMBL document CHEMBL3621099, “Design and synthesis of carbazole carboxamides as promising inhibitors of Bruton's tyrosine kinase (BTK) and Janus kinase 2 (JAK2)” (Bioorg Med Chem Lett, 2015).
# Legend:
# [1] = molecular target: Non-receptor tyrosine-protein kinase TYK2 (Homo sapiens, UniProt P29597); experiment: Inhibition of TYK2 (unknown origin)
# [2] = molecular target: T1, Tyrosine-protein kinase ITK/TSK (Homo sapiens, UniProt Q08881); experiment: Inhibition of ITK (unknown origin)
# T1 sequence (Q08881 whole entry): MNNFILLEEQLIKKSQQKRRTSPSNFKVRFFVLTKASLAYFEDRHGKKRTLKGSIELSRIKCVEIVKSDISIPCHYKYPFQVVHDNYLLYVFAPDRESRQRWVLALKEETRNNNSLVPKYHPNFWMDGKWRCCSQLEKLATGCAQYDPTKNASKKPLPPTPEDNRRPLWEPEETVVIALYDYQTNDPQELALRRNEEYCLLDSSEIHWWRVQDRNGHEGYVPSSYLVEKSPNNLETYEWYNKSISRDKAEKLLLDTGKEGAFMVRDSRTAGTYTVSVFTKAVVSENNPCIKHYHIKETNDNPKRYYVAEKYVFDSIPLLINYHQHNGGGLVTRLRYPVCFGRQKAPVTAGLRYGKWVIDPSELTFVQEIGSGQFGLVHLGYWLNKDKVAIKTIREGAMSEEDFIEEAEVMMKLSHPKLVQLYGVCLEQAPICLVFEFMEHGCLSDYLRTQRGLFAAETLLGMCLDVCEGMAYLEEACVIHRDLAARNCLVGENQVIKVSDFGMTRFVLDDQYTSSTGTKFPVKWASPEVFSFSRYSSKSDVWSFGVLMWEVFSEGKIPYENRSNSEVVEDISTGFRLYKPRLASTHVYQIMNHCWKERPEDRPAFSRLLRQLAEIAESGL
# [3] = molecular target: Tyrosine-protein kinase Lyn (Homo sapiens, UniProt P07948); experiment: Inhibition of LYNa (unknown origin)
# [4] = molecular target: T2, Cytoplasmic tyrosine-protein kinase BMX (Homo sapiens, UniProt P51813); experiment: Inhibition of BMX (unknown origin)
# T2 sequence (P51813 whole entry): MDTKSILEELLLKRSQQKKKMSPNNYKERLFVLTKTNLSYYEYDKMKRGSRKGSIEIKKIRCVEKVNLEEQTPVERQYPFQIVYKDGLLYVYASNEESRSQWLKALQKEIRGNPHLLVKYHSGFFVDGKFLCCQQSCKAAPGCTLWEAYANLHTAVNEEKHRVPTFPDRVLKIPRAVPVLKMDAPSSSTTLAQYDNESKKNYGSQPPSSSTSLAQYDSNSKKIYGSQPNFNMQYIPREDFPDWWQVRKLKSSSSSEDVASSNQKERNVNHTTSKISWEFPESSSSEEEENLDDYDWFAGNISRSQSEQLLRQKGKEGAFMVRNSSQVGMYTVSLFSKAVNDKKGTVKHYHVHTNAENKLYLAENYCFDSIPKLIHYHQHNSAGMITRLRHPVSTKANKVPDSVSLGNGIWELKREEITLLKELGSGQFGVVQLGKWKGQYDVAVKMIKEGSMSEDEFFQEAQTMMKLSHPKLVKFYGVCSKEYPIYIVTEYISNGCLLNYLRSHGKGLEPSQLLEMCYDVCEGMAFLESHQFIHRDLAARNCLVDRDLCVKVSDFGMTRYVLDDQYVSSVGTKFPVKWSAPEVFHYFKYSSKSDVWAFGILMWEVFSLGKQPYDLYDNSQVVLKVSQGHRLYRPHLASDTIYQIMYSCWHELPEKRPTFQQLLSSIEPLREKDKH
# [5] = molecular target: Cyclin-dependent kinase 2 (Homo sapiens, UniProt P24941); experiment: Inhibition of CDK2 (unknown origin)
# [6] = molecular target: T3, Tyrosine-protein kinase TXK (Homo sapiens, UniProt P42681); experiment: Inhibition of TXK (unknown origin)
# T3 sequence (P42681 whole entry): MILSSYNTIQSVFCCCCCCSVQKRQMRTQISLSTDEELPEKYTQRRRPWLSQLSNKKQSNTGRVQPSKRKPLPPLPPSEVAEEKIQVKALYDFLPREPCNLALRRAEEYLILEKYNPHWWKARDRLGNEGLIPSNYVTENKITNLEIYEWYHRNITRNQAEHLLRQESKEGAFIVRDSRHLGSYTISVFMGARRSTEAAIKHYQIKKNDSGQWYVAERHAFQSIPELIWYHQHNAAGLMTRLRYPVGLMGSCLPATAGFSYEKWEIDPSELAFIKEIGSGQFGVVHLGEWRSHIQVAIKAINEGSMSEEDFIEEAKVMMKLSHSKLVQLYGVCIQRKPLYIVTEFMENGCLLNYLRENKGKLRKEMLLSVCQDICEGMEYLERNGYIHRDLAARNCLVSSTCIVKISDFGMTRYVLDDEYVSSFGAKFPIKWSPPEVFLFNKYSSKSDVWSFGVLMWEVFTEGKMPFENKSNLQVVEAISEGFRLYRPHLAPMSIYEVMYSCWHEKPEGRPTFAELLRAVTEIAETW
# [7] = molecular target: Mast/stem cell growth factor receptor Kit (Homo sapiens, UniProt P10721); experiment: Inhibition of cKIT (unknown origin)
# [8] = molecular target: T4, Tyrosine-protein kinase Tec (Homo sapiens, UniProt P42680); experiment: Inhibition of TEC (unknown origin)
# T4 sequence (P42680 whole entry): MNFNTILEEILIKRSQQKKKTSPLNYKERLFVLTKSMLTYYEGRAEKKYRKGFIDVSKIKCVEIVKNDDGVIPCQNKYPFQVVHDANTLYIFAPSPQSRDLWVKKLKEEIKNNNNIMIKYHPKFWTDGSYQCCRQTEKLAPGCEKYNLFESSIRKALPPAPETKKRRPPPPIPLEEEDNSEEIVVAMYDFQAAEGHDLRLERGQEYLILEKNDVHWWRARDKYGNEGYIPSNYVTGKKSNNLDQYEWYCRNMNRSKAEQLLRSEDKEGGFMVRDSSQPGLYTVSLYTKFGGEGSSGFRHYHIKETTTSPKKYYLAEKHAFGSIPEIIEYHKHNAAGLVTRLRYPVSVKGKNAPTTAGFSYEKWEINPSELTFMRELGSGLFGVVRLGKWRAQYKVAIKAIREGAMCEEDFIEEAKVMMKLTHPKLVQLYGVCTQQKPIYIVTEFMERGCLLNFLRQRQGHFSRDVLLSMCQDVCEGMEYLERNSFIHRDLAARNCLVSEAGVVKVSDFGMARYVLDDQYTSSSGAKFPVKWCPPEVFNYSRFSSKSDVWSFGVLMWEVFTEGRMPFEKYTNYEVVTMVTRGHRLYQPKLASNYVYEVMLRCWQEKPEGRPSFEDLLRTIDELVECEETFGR
# [9] = molecular target: Tyrosine-protein kinase JAK2 (Homo sapiens, UniProt O60674); experiment: Inhibition of JAK2 (unknown origin)
# [10] = molecular target: Tyrosine-protein kinase Lck (Homo sapiens, UniProt P06239); experiment: Inhibition of LCK (unknown origin)
# [11] = molecular target: T5, Aurora kinase A (Homo sapiens, UniProt O14965); experiment: Inhibition of Aurora-A (unknown origin)
# T5 sequence (O14965 whole entry): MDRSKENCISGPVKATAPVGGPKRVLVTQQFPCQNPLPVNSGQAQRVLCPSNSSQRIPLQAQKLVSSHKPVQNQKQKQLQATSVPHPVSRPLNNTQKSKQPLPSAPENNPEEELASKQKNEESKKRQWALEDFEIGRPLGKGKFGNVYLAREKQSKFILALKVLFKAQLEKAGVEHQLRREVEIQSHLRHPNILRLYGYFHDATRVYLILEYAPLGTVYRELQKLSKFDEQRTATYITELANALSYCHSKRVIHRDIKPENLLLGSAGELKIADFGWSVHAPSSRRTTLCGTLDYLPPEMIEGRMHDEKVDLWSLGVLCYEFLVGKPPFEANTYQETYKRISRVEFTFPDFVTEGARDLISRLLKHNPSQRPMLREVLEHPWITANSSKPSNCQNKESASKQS
# [12] = molecular target: Tyrosine-protein kinase BTK (Homo sapiens, UniProt Q06187); experiment: Inhibition of human recombinant BTK
# [13] = AUC in mouse at 10 mg/kg, po; format: ADME, organism-based; details: in vivo
# [14] = Drugrecovery in human liver microsomes after 10 mins; format: ADME
# Procedure, shortened: (§1)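 Test compound at 0.5 μM was incubated with human, rat or mouse liver microsomes for 10 minutes at 37 °C. The readout was the percentage of unchanged compound recovered after incubation.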
# [15] = Drugrecovery in mouse liver microsomes after 10 mins; format: ADME; procedure, shortened: as §1
# [16] = Drugrecovery in rat liver microsomes after 10 mins; format: ADME; procedure, shortened: as §1
# Sequence of Tyrosine-protein kinase Lck (P06239 whole entry): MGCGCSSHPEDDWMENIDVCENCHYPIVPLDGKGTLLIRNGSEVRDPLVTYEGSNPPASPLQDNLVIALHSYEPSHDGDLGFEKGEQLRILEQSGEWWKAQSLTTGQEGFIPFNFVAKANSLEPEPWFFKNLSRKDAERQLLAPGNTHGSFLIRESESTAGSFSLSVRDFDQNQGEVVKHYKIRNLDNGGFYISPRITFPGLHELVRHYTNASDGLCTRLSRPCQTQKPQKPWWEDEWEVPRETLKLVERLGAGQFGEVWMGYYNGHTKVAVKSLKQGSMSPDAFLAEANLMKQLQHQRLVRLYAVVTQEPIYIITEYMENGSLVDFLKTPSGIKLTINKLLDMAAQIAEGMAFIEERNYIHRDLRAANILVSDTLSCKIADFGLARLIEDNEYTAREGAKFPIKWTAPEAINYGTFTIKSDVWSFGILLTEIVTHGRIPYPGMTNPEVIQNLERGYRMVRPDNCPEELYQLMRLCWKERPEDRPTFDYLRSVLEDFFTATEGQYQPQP
# Sequence of Non-receptor tyrosine-protein kinase TYK2 (P29597 whole entry): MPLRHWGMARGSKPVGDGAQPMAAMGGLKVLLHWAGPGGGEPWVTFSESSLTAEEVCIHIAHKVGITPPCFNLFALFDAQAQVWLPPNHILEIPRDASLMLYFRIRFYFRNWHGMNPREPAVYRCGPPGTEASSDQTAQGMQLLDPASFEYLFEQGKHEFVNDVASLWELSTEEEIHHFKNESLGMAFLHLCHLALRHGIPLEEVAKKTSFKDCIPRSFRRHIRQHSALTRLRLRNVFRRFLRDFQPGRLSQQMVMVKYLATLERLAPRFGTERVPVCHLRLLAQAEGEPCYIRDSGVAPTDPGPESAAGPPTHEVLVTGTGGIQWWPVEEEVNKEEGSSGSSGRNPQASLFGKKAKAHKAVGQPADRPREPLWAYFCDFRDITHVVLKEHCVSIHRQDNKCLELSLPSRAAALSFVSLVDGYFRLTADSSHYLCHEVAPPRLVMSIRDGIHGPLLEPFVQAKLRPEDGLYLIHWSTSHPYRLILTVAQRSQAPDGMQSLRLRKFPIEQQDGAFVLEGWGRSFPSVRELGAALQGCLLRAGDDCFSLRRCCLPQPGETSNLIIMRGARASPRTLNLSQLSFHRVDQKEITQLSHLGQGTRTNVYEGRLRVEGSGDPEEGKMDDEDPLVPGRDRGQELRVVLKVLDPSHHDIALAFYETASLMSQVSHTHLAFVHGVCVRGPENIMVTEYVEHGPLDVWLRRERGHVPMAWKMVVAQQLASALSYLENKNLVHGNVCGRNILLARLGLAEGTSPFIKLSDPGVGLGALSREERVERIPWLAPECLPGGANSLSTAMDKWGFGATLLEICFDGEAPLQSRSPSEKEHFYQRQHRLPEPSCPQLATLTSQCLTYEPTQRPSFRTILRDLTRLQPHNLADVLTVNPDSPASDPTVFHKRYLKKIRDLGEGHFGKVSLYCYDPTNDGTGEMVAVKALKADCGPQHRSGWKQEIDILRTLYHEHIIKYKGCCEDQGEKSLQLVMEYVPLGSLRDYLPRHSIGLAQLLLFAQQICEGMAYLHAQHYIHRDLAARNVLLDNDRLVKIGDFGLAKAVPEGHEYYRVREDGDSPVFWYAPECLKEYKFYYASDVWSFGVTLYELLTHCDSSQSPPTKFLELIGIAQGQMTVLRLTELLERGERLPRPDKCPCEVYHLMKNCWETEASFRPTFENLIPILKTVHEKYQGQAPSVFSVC
# Sequence of Mast/stem cell growth factor receptor Kit (P10721 whole entry): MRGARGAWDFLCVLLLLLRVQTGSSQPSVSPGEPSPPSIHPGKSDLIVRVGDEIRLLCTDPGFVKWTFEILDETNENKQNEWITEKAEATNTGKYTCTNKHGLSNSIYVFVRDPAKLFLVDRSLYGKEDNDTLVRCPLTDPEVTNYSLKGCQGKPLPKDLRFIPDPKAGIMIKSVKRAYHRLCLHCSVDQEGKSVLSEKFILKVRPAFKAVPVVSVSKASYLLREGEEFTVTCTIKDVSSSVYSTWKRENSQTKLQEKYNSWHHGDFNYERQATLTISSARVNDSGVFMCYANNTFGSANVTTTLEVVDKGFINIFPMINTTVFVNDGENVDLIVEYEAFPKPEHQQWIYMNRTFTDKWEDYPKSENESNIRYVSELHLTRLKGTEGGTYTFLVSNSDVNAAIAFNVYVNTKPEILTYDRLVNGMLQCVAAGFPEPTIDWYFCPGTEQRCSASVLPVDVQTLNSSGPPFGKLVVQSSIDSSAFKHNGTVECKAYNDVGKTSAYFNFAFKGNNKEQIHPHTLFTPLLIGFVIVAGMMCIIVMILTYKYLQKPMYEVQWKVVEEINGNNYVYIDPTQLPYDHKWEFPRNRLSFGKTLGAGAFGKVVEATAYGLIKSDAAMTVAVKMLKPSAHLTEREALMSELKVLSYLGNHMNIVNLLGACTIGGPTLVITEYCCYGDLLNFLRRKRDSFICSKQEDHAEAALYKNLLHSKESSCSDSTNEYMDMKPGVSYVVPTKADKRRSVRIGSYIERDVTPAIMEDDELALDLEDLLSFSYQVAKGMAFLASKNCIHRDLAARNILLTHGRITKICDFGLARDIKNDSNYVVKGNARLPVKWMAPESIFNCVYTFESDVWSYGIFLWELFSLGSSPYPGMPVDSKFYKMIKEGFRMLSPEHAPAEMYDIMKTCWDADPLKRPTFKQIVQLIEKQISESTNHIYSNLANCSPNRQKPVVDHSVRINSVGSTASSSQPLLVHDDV
# Sequence of Tyrosine-protein kinase Lyn (P07948 whole entry): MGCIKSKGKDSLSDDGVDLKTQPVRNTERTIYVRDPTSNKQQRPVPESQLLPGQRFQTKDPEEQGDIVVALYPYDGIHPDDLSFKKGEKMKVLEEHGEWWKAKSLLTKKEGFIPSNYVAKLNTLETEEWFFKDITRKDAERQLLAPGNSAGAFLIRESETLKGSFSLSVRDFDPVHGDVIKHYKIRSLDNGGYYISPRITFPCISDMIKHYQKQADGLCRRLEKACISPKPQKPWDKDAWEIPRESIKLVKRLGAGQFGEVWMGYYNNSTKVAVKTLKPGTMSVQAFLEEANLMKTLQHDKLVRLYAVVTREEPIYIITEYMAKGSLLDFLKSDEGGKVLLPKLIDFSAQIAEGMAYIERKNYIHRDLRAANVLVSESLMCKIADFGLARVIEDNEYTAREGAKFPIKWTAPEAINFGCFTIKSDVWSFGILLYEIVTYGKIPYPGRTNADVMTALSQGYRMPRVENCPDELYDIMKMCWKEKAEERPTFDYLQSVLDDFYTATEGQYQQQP
# Sequence of Tyrosine-protein kinase BTK (Q06187 whole entry): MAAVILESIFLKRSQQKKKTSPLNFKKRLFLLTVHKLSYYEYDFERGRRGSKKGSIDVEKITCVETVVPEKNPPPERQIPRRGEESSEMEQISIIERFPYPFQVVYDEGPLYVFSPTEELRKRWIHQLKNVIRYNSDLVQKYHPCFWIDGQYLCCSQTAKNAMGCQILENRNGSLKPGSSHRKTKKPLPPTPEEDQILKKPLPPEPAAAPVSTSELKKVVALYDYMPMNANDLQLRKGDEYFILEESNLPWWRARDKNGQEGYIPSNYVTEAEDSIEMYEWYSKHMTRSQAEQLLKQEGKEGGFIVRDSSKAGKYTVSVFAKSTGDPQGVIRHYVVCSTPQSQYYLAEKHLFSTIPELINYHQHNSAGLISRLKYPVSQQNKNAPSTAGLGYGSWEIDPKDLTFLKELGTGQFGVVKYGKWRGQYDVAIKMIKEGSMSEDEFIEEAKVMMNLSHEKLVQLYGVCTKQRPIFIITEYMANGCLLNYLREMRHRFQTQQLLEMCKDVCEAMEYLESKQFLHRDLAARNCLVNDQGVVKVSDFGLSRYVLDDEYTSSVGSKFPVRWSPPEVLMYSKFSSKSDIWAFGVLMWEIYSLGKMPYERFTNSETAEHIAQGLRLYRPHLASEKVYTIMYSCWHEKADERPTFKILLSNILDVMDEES
# Sequence of Tyrosine-protein kinase JAK2 (O60674 whole entry): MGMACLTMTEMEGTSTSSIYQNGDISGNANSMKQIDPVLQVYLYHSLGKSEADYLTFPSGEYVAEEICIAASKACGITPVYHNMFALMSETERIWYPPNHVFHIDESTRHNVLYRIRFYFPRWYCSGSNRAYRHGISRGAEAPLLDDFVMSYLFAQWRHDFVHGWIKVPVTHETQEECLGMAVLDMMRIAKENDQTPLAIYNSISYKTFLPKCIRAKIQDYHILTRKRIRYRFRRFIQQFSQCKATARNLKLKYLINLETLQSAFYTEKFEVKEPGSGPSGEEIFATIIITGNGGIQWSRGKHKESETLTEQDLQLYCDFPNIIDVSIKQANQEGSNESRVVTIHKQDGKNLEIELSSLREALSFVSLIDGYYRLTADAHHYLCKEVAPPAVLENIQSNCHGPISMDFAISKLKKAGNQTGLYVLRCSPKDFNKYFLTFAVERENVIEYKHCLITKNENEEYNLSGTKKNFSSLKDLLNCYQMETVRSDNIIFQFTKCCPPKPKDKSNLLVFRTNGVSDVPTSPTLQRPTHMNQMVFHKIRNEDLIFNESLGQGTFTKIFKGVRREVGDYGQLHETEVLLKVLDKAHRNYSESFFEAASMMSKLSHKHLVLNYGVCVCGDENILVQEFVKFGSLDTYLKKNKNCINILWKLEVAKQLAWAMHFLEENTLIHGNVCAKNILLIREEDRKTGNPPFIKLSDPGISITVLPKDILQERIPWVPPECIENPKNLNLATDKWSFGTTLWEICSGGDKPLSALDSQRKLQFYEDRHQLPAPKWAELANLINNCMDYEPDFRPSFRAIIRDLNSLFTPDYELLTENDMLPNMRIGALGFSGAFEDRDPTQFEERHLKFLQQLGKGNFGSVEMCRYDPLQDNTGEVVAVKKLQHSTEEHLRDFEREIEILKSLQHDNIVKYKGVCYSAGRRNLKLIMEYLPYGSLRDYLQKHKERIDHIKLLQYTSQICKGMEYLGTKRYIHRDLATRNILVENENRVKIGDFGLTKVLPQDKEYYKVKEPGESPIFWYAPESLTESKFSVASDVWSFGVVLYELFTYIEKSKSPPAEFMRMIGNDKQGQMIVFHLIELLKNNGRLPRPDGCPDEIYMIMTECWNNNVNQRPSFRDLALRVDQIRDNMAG
SMILES,IC50 [1],IC50 [2],IC50 [3],IC50 [4],IC50 [5],IC50 [6],IC50 [7],IC50 [8],IC50 [9],IC50 [10],IC50 [11],IC50 [12],AUC [13],remaining at 10 min [14],remaining at 10 min [15],remaining at 10 min [16]
CC(=O)Nc1cccc(-c2ccc(C(N)=O)c3[nH]c4cc(C(=O)N5CCN(C)CC5)ccc4c23)c1C,> 2000 nM,55 nM,204 nM,193 nM,2700 nM,172 nM,471 nM,162 nM,212 nM,108 nM,> 2000 nM,,,,,
CN1CCN(C(=O)c2ccc3c(c2)[nH]c2c(C(N)=O)ccc(-c4cccc(NC(=O)c5ccc(N(C)C)cc5)c4F)c23)CC1,14300 nM,115 nM,824 nM,109 nM,> 50000 nM,95 nM,1050 nM,41 nM,,569 nM,493 nM,3 nM,,,,
CN1CCN(C(=O)c2ccc3c(c2)[nH]c2c(C(N)=O)ccc(-c4ccccc4F)c23)CC1,753 nM,39 nM,68 nM,119 nM,610 nM,119 nM,41 nM,116 nM,,81 nM,444 nM,15 nM,25.6 µM·h,,,
CC(C)(C)c1ccc(C(=O)N[C@@H]2CCCN(c3ccc(C(N)=O)c(Nc4ccc(C(=O)N5CCOCC5)cc4)n3)C2)cc1,,,,,,,,,,,,,,< 3%,< 3%,< 3%
